# Results published in ChEMBL document CHEMBL3286382, “Synthesis and biological evaluation of imidazo[1,2-a]pyrimidines and imidazo[1,2-a]pyridines as new inhibitors of the Wnt/β-catenin signaling” (Eur J Med Chem, 2014).
# Calls of active or inactive are those of the source. The calls are words filed in the database; no cut-off is given here.
# How the values were obtained:
# [1] = tested on: HT-29; assay: Inhibition of Wnt signaling in human HT29 cells assessed as inhibition of beta-catenin-mediated Tcf/Lef transcriptional activity after 24 hrs by dual luciferase reporter gene assay relative to control; format: cell-based; conditions: HT-29, 24 h
# [2] = tested on: HT-29; assay: Antiproliferative activity against human HT-29 cells after 72 hrs by MTT assay; format: functional; conditions: HT-29, 72 h
# How it was run: (§1)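 Cells grown in DMEM with 10% FBS, penicillin G, streptomycin and L-glutamine, seeded 7 x 10^3 per well, left 24 h, then exposed to scalar concentrations in complete medium for 72 h at 37 °C, 5% CO2. Viability read by MTT; IC50 taken as the concentration giving 50% inhibition of proliferation.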
# [3] = tested on: HepG2; assay: Antiproliferative activity against human HepG2 cells after 72 hrs by MTT assay; format: functional; conditions: HepG2, 72 h; how it was run: as §1
# [4] = tested on: A549; assay: Antiproliferative activity against human A549 cells after 72 hrs by MTT assay; format: functional; conditions: A549, 72 h; how it was run: as §1
# [5] = tested on: HT-29; assay: Inhibition of Wnt signaling in human HT29 cells assessed as inhibition of beta-catenin-mediated Tcf/Lef transcriptional activity at 25 uM after 24 hrs by dual luciferase reporter gene assay relative to control; format: cell-based
# How it was run: (§2)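 HT-29 cells (1.4 x 10^4) were co-transfected with 1 µg BAT-LUX, which carries 7 TCF sites and the siamois promoter driving firefly luciferase, plus 1 µg Renilla vector. Cells were then treated at 37 °C for 24 h, with or without the GSK-3β inhibitor LiCl. Dual-Glo readout; values are the mean firefly/Renilla ratio.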
# [6] = tested on: HT-29; assay: Inhibition of Wnt signaling in human HT29 cells assessed as inhibition of beta-catenin-mediated Tcf/Lef transcriptional activity at 25 uM after 24 hrs by dual luciferase reporter gene assay relative to control in presence of GSK-3beta inhibitor LiCl; format: cell-based; how it was run: as §2
# [7] = tested on: HT-29; assay: Inhibition of Wnt/beta-catenin signaling in human HT29 cells assessed as […] in axin2 mRNA expression at 25 uM after 24 hrs by quantitative real-time PCR assay; format: cell-based
# How it was run: (§3)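 Total RNA was extracted with TRIzol from HT-29 cells treated for 24 h. Transcripts were measured by real-time RT-PCR with GUS as the reference gene, and expression was expressed relative to untreated cells.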
# [8] = tested on: HT-29; assay: Inhibition of Wnt signaling in human HT29 cells assessed as beta-catenin dephosphorylation at S33/37/T41 residues at 25 uM after 24 hrs by Western blot analysis; format: cell-based
# How it was run: (§4)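 After 24 h exposure, HT-29 cells were washed in cold PBS, lysed on ice for 30 min and cleared at 15 000 g, 4 °C. 10 µg protein was run on 12% SDS-PAGE and transferred to PVDF. Blots were probed with specific primary antibodies, then peroxidase-labelled secondaries, and developed by ECL. β-actin re-probing served as the loading control.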
# [9] = tested on: HT-29; assay: Inhibition of Wnt/beta-catenin signaling in human HT29 cells assessed as GSK3-beta dephosphorylation at Ser21/Ser9 residues at 25 uM after 24 hrs by Western blot analysis; format: cell-based; how it was run: as §4
# [10] = tested on: HT-29; assay: Inhibition of Wnt/beta-catenin signaling in human HT29 cells assessed as […] protein level at 25 uM after 24 hrs by Western blot analysis; format: cell-based; how it was run: as §4
# [11] = tested on: HT-29; assay: Inhibition of Wnt/beta-catenin signaling in human HT29 cells assessed as downregulation of cyclin D1 protein expression at 25 uM after 24 hrs by Western blot analysis; format: cell-based; how it was run: as §4
# [12] = tested on: HT-29; assay: Inhibition of Wnt/beta-catenin signaling in human HT29 cells assessed as increase in p21 protein expression at 25 uM after 24 hrs by Western blot analysis; format: cell-based; how it was run: as §4
# [13] = tested on: HT-29; assay: Inhibition of Wnt/beta-catenin signaling in human HT29 cells assessed as downregulation of cyclin B1 protein expression at 25 uM after 24 hrs by Western blot analysis; format: cell-based; how it was run: as §4
# [14] = tested on: HT-29; assay: Inhibition of Wnt/beta-catenin signaling in human HT29 cells assessed as increase in phosphorylated c-myc level at 25 uM after 24 hrs by Western blot analysis; format: cell-based; how it was run: as §4
# [15] = tested on: HT-29; assay: Inhibition of Wnt/beta-catenin signaling in human HT29 cells assessed as decrease in TCF4 mRNA expression at 25 uM after 24 hrs by quantitative real-time PCR assay; format: cell-based; how it was run: as §3
# [16] = tested on: HT-29; assay: Inhibition of Wnt/beta-catenin signaling in human HT29 cells assessed as effect on c-myc mRNA expression at 25 uM after 24 hrs by quantitative real-time PCR assay; format: cell-based; how it was run: as §3
# [17] = tested on: HT-29; assay: Cell cycle arrest in human HT-29 cells assessed as accumulation of cells at G1 phase at 25 uM after 24 hrs by flow cytometry; format: functional, cell-based
# How it was run: (§5)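 Exponentially growing HT-29 cells (1.5 × 10^5) were treated with the compounds for 24 h, then collected and fixed in ice-cold 70% ethanol. Fixed cells were treated with lysis buffer holding RNase A and 0.1% Triton X-100, stained with PI and analysed for DNA content by flow cytometry.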
# [18] = tested on: HT-29; assay: Cell cycle arrest in human HT-29 cells assessed as reduction of cells in S phase at 25 uM after 24 hrs by flow cytometry; format: functional, cell-based; how it was run: as §5
# [19] = tested on: HT-29; assay: Cell cycle arrest in human HT-29 cells assessed as reduction of cells in G2/M phase at 25 uM after 24 hrs by flow cytometry; format: functional, cell-based; how it was run: as §5
# [20] = species on record: Danio rerio; assay: Toxicity in zebrafish larvae assessed as mortality at 5 to 25 uM treated for 7 days; format: organism-based; conditions: in vivo, 168 h
# How it was run: (§6)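 Wild-type zebrafish larvae raised under standard conditions were exposed to compounds dissolved in E3 medium. The medium containing compound was renewed every day for 7 days. The read-out was survival rate (mortality) at the end of exposure.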
# [21] = species on record: Danio rerio; assay: Toxicity in zebrafish larvae assessed as mortality at 1 uM treated for 7 days; format: organism-based; conditions: in vivo, 168 h; how it was run: as §6
# [22] = Antiproliferative activity against human fibroblasts after 72 hrs by MTT assay; format: cell-based, Fibroblast
# [23] = tested on: LoVo; assay: Antiproliferative activity against human LoVo cells after 72 hrs by MTT assay; format: functional; how it was run: as §1
# [24] = tested on: HT-29; assay: Inhibition of Wnt/beta-catenin signaling in human HT29 cells assessed as decrease in TCF1 protein level at 25 uM after 24 hrs by Western blot analysis; format: cell-based; how it was run: as §4
# [25] = species on record: Danio rerio; assay: Toxicity in zebrafish larvae assessed as mortality at 25 uM treated for 7 days; format: organism-based; conditions: in vivo, 168 h; how it was run: as §6
# [26] = tested on: Danio rerio; assay: Inhibition of Wnt/beta-catenin signaling in zebrafish larvae assessed as inhibition of Tcf/Lef transcriptional activity measured as pericardial edema at 10 uM after 72 hrs by GFP reporter assay; format: functional, organism-based
# How it was run: (§7)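 TCF/LEF-GFP reporter zebrafish were exposed from 24 hours post-fertilization for 72 h, with compounds dissolved in E3 medium that was renewed daily. GFP in the head and intestine was imaged by fluorescence stereomicroscope at 8X, alongside bright-field images.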
# [27] = species on record: Danio rerio; assay: Inhibition of Wnt/beta-catenin signaling in zebrafish larvae assessed as inhibition of Tcf/Lef transcriptional activity measured as dysmorphic craniofacial features at 10 uM after 72 hrs by GFP reporter assay; format: functional, organism-based; how it was run: as §7
# [28] = species on record: Danio rerio; assay: Inhibition of Wnt/beta-catenin signaling in zebrafish larvae assessed as inhibition of Tcf/Lef transcriptional activity measured as thinner intestine at 10 uM after 72 hrs by GFP reporter assay; format: functional, organism-based; how it was run: as §7
# [29] = species on record: Danio rerio; assay: Inhibition of Wnt/beta-catenin signaling in zebrafish larvae assessed as inhibition of Tcf/Lef transcriptional activity measured as thinner intestine at 1 uM after 72 hrs by GFP reporter assay; format: functional, organism-based; how it was run: as §7
# [30] = species on record: Danio rerio; assay: Inhibition of Wnt/beta-catenin signaling in zebrafish larvae assessed as inhibition of Tcf/Lef transcriptional activity at 10 uM after 72 hrs by GFP reporter assay; format: functional, organism-based; how it was run: as §7
# [31] = tested on: HT-29; assay: Inhibition of Wnt signaling in human HT29 cells assessed as increase in cytoplasmic beta-catenin at 25 uM after 24 hrs by fluorescence microscopy; format: cell-based
# How it was run: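 Cells were fixed in cold 4% formaldehyde for 15 min and stained with anti-β-catenin (mouse, 1:50), then an Alexa-conjugated secondary, with DAPI counterstain. Images were taken on a video-confocal microscope with a 60x objective.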
SMILES,IC50 [1] [µM],GI50 [2] [µM],GI50 [3] [µM],GI50 [4] [µM],inhibition [5],inhibition [6],inhibition [7],inhibition [8],inhibition [9],inhibition [11],inhibition [12],inhibition [13],inhibition [14],inhibition [15],inhibition [16],Activity [17],Activity [18],Activity [19],GI50 at 72 h [22] [µM],GI50 [23] [µM],other results
Cc1ccc2nc(-c3ccc(NCc4ccccc4)cc3)cn2c1,11.1,8.8,> 100,56.1,Active,Active,Active,Active,inactive,Active,Active,Active,Active,Active,inactive,inactive,inactive,inactive,> 100,–,inhibition [10]: Active; Activity [20]: Toxic; Activity [21]: Non-toxic
Cc1ccn2cc(-c3ccc(N(Cc4ccccc4)Cc4ccccc4)cc3)nc2c1,24.1,6.9,18.4,17.2,Active,Active,Active,Active,inactive,Active,Active,Active,Active,Active,inactive,Active,Active,Active,52.3,5.7,inhibition [24]: Active; Activity [25]: Toxic; inhibition [26]: Active; inhibition [27]: Active; inhibition [28]: Active
CC(=O)Nc1cc(=O)n(Cc2ccccc2)c(SCc2ccccc2)n1,35.6,79.3,71.7,50.4,–,–,–,–,–,–,–,–,–,–,–,–,–,–,–,56.3,Activity [20]: Toxic; Activity [21]: Non-toxic; inhibition [29]: Active
O=C(Nc1cccc2cccnc12)c1ccc(N2C(=O)[C@@H]3[C@H](C2=O)[C@@H]2C=C[C@H]3C2)cc1,–,> 100,95.4,> 100,Active,Active,Active,–,–,–,–,–,–,–,–,–,–,–,–,63.1,inhibition [30]: Active
Cc1cc(O)n2cc(-c3ccc([N+](=O)[O-])cc3)nc2n1,10.4,90.1,> 100,38.9,Active,Active,Active,–,inactive,Active,Active,Active,Active,Active,inactive,inactive,inactive,inactive,> 100,87.6,inhibition [10]: Active; inhibition [31]: Active
